# Rows were chosen to be rich in hits. Some 2.6% of all compounds tested hit in one or more screens of this group.
# SENP8 block-1 – SENP8 protease inhibitors, primary screen, biochemical, luminescence. Sentrin-specific protease 8 (Homo sapiens), Q96LD8. purified SENP8, Z-RLRGG-aminoluciferin cleavage. inhibition, % at 10 µM. 1.2% of 330,000 active. AID 2540, 2010; in the data active means inhibition above about 50%
# SENP7 inh – SENP7 protease inhibitors, primary screen, biochemical, luminescence, uHTS | Sentrin-specific protease 7 (Homo sapiens), Q9BQF6 | recombinant SENP7, Z-RLRGG-aminoluciferin luminescence, 40 min | inhibition, % at 5 µM | 1.5% of 330,000 active | AID 434973, 2010;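 active means inhibition above about 50% at the single test dose, limit read from the data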
# SENP8 block-2 – human SENP8 protease inhibitors, primary screen, biochemical, fluorescence, Nedd8 protein substrate, uHTS. recombinant SENP8. 0.64% of 360,000 active. inhibition, % at 20 µM. Sentrin-specific protease 8 (Homo sapiens), Q96LD8; in the data active means inhibition mostly above about 40%, no sharp cut-off; inactive means mostly below about 27%
# SENP1 FRET inh – human SENP1 catalytic domain inhibitors, primary screen, biochemical, FRET, uHTS; inhibition, % at 10 µM; AID 624204, 2012; Sentrin-specific protease 1 (Homo sapiens), Q9P0U3; recombinant SENP1 catalytic domain, CyPet-SUMO1-YPet FRET cleavage; 0.21% of 360,000 active;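 active means inhibition at least 30% at 10 µM, raw YFP signal under a set limit, fluorescence ratio 0.5 to 1.5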
# Target sequence (Q9P0U3 419-644 limits assumed): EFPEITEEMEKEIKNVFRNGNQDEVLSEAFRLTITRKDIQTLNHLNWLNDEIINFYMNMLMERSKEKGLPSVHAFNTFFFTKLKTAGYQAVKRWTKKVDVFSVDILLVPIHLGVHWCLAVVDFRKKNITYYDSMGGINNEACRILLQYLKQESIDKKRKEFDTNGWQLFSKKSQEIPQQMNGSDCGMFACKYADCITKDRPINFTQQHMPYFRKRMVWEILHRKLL
#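 Controls: no-enzyme wells low, DMSO-plus-enzyme wells high control. Test system: human recombinant His6-tagged SENP1 catalytic domain enzyme. Reagent: SFCypet-SUMO1-SFYpet FRET protein substrate, 25 nM final. Doses: one dose per compound, 10 µM, 0.5% DMSO. Detection: FRET, CFP and YFP emission. Timing: 50 min reaction at room temperature.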
# SENP6 inh – SENP6 protease inhibitors, primary screen, biochemical, luminescence, uHTS; inhibition, % at 10 µM; 1.8% of 330,000 active; Recombinant SENP6 catalytic domain, aminoluciferin luminescence;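 active means inhibition above about 50% at the single tested dose, limit read from the data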
# Platelet DG rel – inhibitors of platelet dense granule secretion, primary screen, cell-based, MLPCN, human platelets; 0.22% of 300,000 active; inhibition, %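 (compounds screened at 7.5 µM in platelet-rich plasma)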; human platelet-rich plasma, SFLLRN dense granule ATP release, luminescence;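 active means mean replicate score, as percent of positive control, at or above 50; inconclusive means mean below 50 but at least one replicate at or above 50; inactive means mean and every replicate below 50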
# SENP8 conf – SENP8 protease inhibitors, retest, confirmation, biochemical, luminescence, single concentration. shares compounds with SENP7 inh. Recombinant SENP8, Z-RLRGG-aminoluciferin luminescence, 60 min. inhibition, % at 12.5 µM. 40% of 6,200 active;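 active means mean inhibition across replicates above about 50%, limit read from the data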
# SENP6 conf – SENP6 protease inhibitors, confirmation, biochemical, luminescence, single concentration | shares compounds with SENP7 inh | recombinant SENP6, Z-RLRGG-aminoluciferin luminescence | inhibition, % at 12.5 µM | 58% of 6,200 active | AID 488915, 2010
# SENP7 confirm – SENP7 protease inhibitors, retest, confirmation, biochemical, luminescence, single concentration | shares compounds with SENP7 inh | recombinant SENP7, Z-RLRGG-aminoluciferin luminescence, 40 min | inhibition, % at 12.5 µM | 69% of 6,200 active | AID 488917, 2010
# Casp3 select – caspase-3 protease inhibitors, confirmation, selectivity assay for SENP inhibitor project, biochemical, single concentration; shares compounds with SENP7 inh; purified caspase-3, Z-DEVD-aminoluciferin luminescence, 60 min; inhibition, % at 12.5 µM; 60% of 6,200 active; AID 488918, 2010;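 active means mean inhibition above about 50%, limit read from the data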
# Target sequence (P42574 28-227 limits assumed): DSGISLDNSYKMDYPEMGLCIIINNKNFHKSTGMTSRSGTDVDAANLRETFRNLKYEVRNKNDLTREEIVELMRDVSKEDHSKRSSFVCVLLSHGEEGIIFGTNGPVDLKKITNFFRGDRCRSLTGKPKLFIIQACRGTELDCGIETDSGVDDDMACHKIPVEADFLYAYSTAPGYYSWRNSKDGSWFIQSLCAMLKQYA
# Luc interf – luminescence interference (SENP counter-screen) | shares compounds with SENP7 inh | Pre-incubated SENP8/Z-RLRGG-aminoluciferin, luciferase luminescence interference | inhibition, % at 12.5 µM | 39% of 6,200 active;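 active means mean inhibition above about 50% when retested at one dose, limit read from the data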
# Numbers stand for hits; - = inactive; ? = inconclusive; . = no result shown.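 How the source made its calls, unless noted: active means mean inhibition above about 50% in the one-dose retest (limit read from the data); inactive means the rest.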
SMILES,SENP8 block-1,SENP7 inh,SENP8 block-2,SENP1 FRET inh,SENP6 inh,Platelet DG rel,SENP8 conf,SENP6 conf,SENP7 confirm,Casp3 select,Luc interf
O=C(Cc1cccs1)Nc1ccc(-c2nc3ccccc3[nH]2)cc1,-,84,-,-,59,-,-,-,87,68,-
Cc1cccc(NC(=O)c2cc(-c3cc(C)cc(C)c3O)n[nH]2)c1,-,-,-,-,-,-,.,.,.,.,.
CCCCCCCCOc1ccc(C(=O)O)cc1,-,-,-,-,-,.,.,.,.,.,.
Nc1nc(COc2ccc(F)cc2Cl)nc(N2CCCCC2)n1,-,-,-,-,-,-,.,.,.,.,.
O=C(Nc1ccc(NC(=O)c2ccco2)cc1)c1ccc2c(c1)OCO2,-,62,-,-,54,-,-,-,-,-,-
O=C1C(Cl)=C(NCc2cccnc2)C(=O)c2ccccc21,-,-,86,-,60,-,-,72,-,66,-
CC(C)[C@H]1C(=O)Nc2ccccc2N1C(=O)N[C@@H](Cc1ccccc1)C(=O)N[C@H](Cc1ccccc1)C(=O)O,-,-,-,-,-,-,.,.,.,.,.
CC(C)Cn1cc(C(=O)NCc2cccs2)c2c3ccccc3n(C)c2c1=O,-,62,-,-,-,-,-,-,-,-,-
CCc1ccc(/C=C\C(=O)N2CCCC2)cc1,-,-,-,-,-,-,.,.,.,.,.
O=[N+]([O-])c1ccc(/C=C/c2ccc3ccccc3n2)cc1,91,94,-,-,93,-,64,78,94,78,-
Clc1ccccc1/C=C/c1nc(-c2cccnc2)no1,69.4,76.7,-,-,88.4,-,56.2,68.5,89.0,56.1,-
Cc1nc(N)sc1N=Nc1ccccc1C(F)(F)F,-,-,-,-,-,-,.,.,.,.,.
O=C(Cc1cccs1)Nc1ccc(F)cc1F,-,-,-,-,-,-,.,.,.,.,.
Cc1ccc(C(=O)COC(=O)c2ccc(Cl)c(N)c2)s1,54,56,-,-,66,.,50,-,84,-,-
N#C/C(=C\c1cccs1)C(=O)Nc1ccccn1,-,64,-,-,59,-,-,-,83,71,-
Oc1c(C=NCc2ccncc2)sc2ccccc12,-,-,.,.,-,-,.,.,.,.,.
NC(=O)c1ccccc1OCC(=O)Nc1ccc(Cl)c(Cl)c1,-,-,-,-,52,-,-,-,64,-,-
O=C(Nc1ccc(NC(=O)N2CCN(c3ccccc3O)CC2)cc1)N1CCN(c2ccccc2O)CC1,-,-,-,-,-,-,.,.,.,.,.
O=C(Oc1ccc(/C=N/O)cc1)c1ccccc1,-,80.0,-,-,78.2,-,66.2,64.8,89.4,71.9,79.3
Cc1nc(/C(N)=N/OC(=O)c2cccc(Cl)c2)c(C(F)(F)F)o1,-,-,-,-,-,-,.,.,.,.,.
CCN(C(=O)c1cc(S(=O)(=O)N2CCCCC2)c[nH]1)c1ccc(OC)cc1,-,-,-,-,-,-,.,.,.,.,.
